Screening data: PubChem, several laboratories
The list is not random: actives were taken first. Their share in the collection is about 1.7%.
CSN deneddyl inh = inhibitors of CSN-mediated cullin deneddylation, primary screen, biochemical, fluorescence polarization, uHTS. COP9 signalosome complex subunit 5 (Homo sapiens), Q92905. Purified CSN, SCF-Nedd8-OG deneddylation. inhibition, % at 12.5 µM. 360,000 tested, 0.38% active. AID 651999, 2013;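 active means pattern-corrected inhibition above about 35%, with an unprinted fluorescence ratio check between 0.5 and 1.5, limit read from the data, passing the limit was not always enough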;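 further: 0% = enzyme with substrate and 100% = substrate without enzyme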
Target sequence (Q92905 whole entry, looked up, one chain of several): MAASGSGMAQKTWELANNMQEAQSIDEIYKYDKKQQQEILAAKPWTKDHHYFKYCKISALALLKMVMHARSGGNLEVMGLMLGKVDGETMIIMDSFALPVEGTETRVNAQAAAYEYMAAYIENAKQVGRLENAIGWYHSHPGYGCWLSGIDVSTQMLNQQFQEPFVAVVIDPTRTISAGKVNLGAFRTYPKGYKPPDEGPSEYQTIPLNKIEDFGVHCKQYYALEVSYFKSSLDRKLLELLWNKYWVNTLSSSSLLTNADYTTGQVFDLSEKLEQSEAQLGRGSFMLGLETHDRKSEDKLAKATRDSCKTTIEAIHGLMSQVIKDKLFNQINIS
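Material: human Csn5 produced in HEK293T cells; Input: enzyme 0.24 nM; Reagent: SCFSkp2-Nedd8OG substrate at 10 nM final; Dosing: 12.5 µM compound; Incubation: 90 min reaction at room temperature; Detection: fluorescence polarization of the substrate; Evaluation: % inhibition of substrate cleavage by Csn5; Control set: substrate-only high control, full reaction low control.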
TPT1 inh = Candida albicans TPT1 enzyme inhibitors, primary screen, biochemical, fluorescence polarization. inhibition, % at 5 µM. AID 1962, 2009. 300,000 tested, 0.81% active. tRNA 2'-phosphotransferase TPT1 (Candida albicans SC5314). recombinant caTPT1, FP RNA substrate dephosphorylation;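 active means inhibition above the mean of all tested compounds plus 3 SD, set per screening campaign, cut at about 24% in these data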;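 further: plate controls were DMSO alone for no effect and ferristatin control at 100 nM for full effect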
IDE act = human IDE activators in live cells, primary screen, fluorescence polarization, HEK cells, FAbeta-B substrate. Insulin-degrading enzyme (Homo sapiens), P14735. FAbeta-B cleavage; 0% vehicle, 100% cell-free pure enzyme wells. activation, % at 5.96 µM. 340,000 tested, 0.073% active. AID 493087, 2011;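 active means activation above the mean of all tested compounds plus 3 SD, set per screening campaign, cut at about 17% in these data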
IDE inh = human IDE inhibitors in live cells, primary screen, fluorescence polarization, HEK cells, FAbetaB substrate | inhibition, % at 5.59 µM | FAbetaB cleavage | AID 434962, 2010 | Insulin-degrading enzyme (Homo sapiens), P14735 | 320,000 tested, 0.41% active;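 active means percent inhibition above the average of all tested compounds plus 3 SD, set per screening campaign, cut at about 16% in these data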;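 further: IDE supplied by intact live HEK cells; FP after avidin binding of uncleaved biotin substrate so inhibition keeps polarization high; 0% = DMSO wells and 100% = 60 µM reference IDE inhibitor Ii1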
HNF4A DNA FP = change in binding of human HNF4A to DNA, primary screen, biochemical, fluorescence polarization, FITC-DNA. Hepatocyte nuclear factor 4-alpha (Homo sapiens), P41235. 1 h. activity change, % at 10 µM. 360,000 tested, 0.3% active; in the data active means activity change above about 30%, passing the limit was not always enough
Rpn11 inh = Rpn11 (PSMD14) deubiquitinase inhibitors, primary screen, biochemical, fluorescence polarization, uHTS | human 26S proteasome, Ub4-pepOG fluorescence polarization; 20S core pre-blocked with epoxomicin | inhibition, % at 20 µM | 360,000 tested, 0.59% active;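 active means inhibition at 20 µM, scaled to each plate's controls, above about 33%, limit read from the data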
TPT1 inh confirm = Candida albicans TPT1 inhibitors, confirmation, biochemical, fluorescence polarization, triplicate | shares compounds with TPT1 inh | recombinant caTPT1, RNase T1 coupled | inhibition, % at 5 µM | 2,400 tested, 74% active;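 active means inhibition above the primary screen limit, the mean inhibition of all tested compounds plus 3 SD, cut at about 25% in these data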
RNase T1 inh = RNase T1 inhibitors, counter-screen for TPT1 inhibitor project, biochemical, fluorescence polarization. shares compounds with TPT1 inh. AID 2153, 2009. RNase T1 cleavage, 1536-well. 2,400 tested, 83% active. inhibition, % at 5 µM;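 active means inhibition above the solvent-only control well mean plus 3 SD, limit set per screening run, cut at about 23% in these data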;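 further: plate controls were DMSO wells with enzyme for no effect and wells without RNase T1 for full effect; inhibitors block cleavage so intact labeled substrate keeps polarization high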
Target sequence (P00651 whole entry, looked up): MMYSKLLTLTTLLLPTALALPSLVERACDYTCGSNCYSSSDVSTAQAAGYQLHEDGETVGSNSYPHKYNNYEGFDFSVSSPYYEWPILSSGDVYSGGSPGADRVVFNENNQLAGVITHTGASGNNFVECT
IDE cell inh cf = human IDE inhibitors in live cells, confirmation, fluorescence polarization, HEK cells, FAbetaB substrate. shares compounds with IDE inh. FAbetaB cleavage. inhibition, % at 5.59 µM. 1,200 tested, 51% active. AID 435028, 2010;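 active means mean inhibition across triplicate wells above the cutoff set by the earlier primary insulin-degrading enzyme screen, cut at about 16% in these data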;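 further: 0% = DMSO wells and 100% = 60 µM reference IDE inhibitor Ii1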
HEK293 tox = cytotoxicity in HEK cells, cytotoxicity control for IDE inhibitor project, cell-based, luminescence. shares compounds with IDE inh. HEK293 cytotoxicity, ATP luminescence. inhibition, % at 5.59 µM. 1,200 tested, 28% active. AID 449730, 2010; in the data active means inhibition above about 22%;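 further: 0% = vehicle wells and 100% = reference cytotoxic drug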
An asterisk follows results filed as active; / = no result shown.

SMILES	CSN deneddyl inh	TPT1 inh	IDE act	IDE inh	HNF4A DNA FP	Rpn11 inh	TPT1 inh confirm	RNase T1 inh	IDE cell inh cf	HEK293 tox
COc1ccc(NC(=O)c2csc(C)c2)cc1OC	-7	-4	-5	-4	0	7	/	/	/	/
O=Cc1c(C(=O)O)n(CC(=O)O)c2ccccc12	-6	-2	7	6	-6	-8	/	/	/	/
N#C/C(=C\c1ccc(N2CCOCC2)o1)C(=O)NCC1CCCO1 (stereo not given)	94	161*	-26	17*	164	/	168*	164*	22*	12
COC(=O)C(C)N1C(=O)S/C(=C\c2ccc(-c3ccc(C(=O)O)cc3C)o2)C1=O (stereo not given)	19	15	-4	1	-4	15	/	/	/	/
COc1ccc2c(c1)c(C(=O)N/N=C/c1cccc(O)c1)c(C)n2C	-2	-4	4	-3	2	-2	/	/	/	/
Cc1nn(Cc2cccc(F)c2)c(C)c1NC(=O)c1ccc(COc2ccccc2Cl)cc1	-2	1	-35	25*	4	-1	/	/	13	55*
COc1cc(/C=C2\SC(=O)N(CC(=O)Nc3ccccc3F)C2=O)cc(Cl)c1O	11	67*	-138	48*	3	25	81*	68*	96*	17
CC(=C\c1ccccc1)/C=C1/SC(=S)N(CCC(=O)Nc2ccccn2)C1=O	/	10	/	5	/	/	/	/	/	/
O=C(O)CCC1c2cc3c4cc2OC2Oc5cc6c(cc51)C(CCC(=O)O)c1cc5c7cc1OC(O6)c1cc6cc(c1)Oc1cc(cc(C(=O)O)c1)Oc1cc8cc(c1)C(Oc1cc(c(cc1C5CCC(=O)O)C3CCC(=O)O)OC(O4)c1cc(cc(c1)Oc1cc(cc(C(=O)O)c1)O8)Oc1cc(cc(C(=O)O)c1)Oc1cc(cc2c1)Oc1cc(cc(C(=O)O)c1)O6)O7 (stereo not given)	/	5	/	-4	/	/	/	/	/	/
O=Cc1cn(CC(O)CN2CCCCC2)c2ccccc12 (stereo not given)	3	-1	3	-1	3	0	/	/	/	/
CCOC(=O)/C=c1\s/c(=C\c2ccc3c(c2)OCCO3)c(=O)n1CC(=O)NCC1CCCO1 (stereo not given)	8	22	1	-8	9	26	/	/	/	/
Cc1cc2nc(N3CCN(C(=O)c4ccco4)CC3)sc2cc1C	-2	1	-12	22*	-4	5	/	/	5	26*
COc1cc(/C=C2\SC(=N)N(c3ccc(F)cc3)C2=O)ccc1O	8	21	-14	26*	14	21	/	/	19*	20
COc1ccccc1/C=c1\sc2nc(-c3ccccc3OC)nn2c1=O	8	3	8	-2	0	6	/	/	/	/
Cc1ccc(N2C(=O)c3cccc4c(N)ccc(c34)C2=O)c2cccnc12	-78	14	-80	84*	-103	/	/	/	65*	68*
COC(C[C@@H]1O[C@@H]1[C@@H](O)COCc1ccccc1)OC	0	/	6	/	1	-5	/	/	/	/
Cc1cccc(C)c1N=Cc1c(O)n(-c2nccs2)c(=O)c2ccccc12	-7	1	0	7	1	-30	/	/	/	/
COc1ccc2c(c1)c(/C=C/c1cc[n+](C)cc1)cn2C	74*	72*	-19	27*	127	/	88*	91*	47*	44*
Cn1cc(C2=C(c3ccc(Cl)cc3Cl)C(=O)NC2=O)c2ccccc21	-74	81*	-56	33*	72	/	92*	95*	60*	-1
COCCNC(=O)/C(C#N)=C/c1ccc(N2CCOCC2)o1	109	157*	-16	16*	155	/	169*	164*	16	7
O=c1oc2c3c4c(cc2c(C(F)(F)F)c1CCN1CCOCC1)CCCN4CCC3	12	-1	-49	37*	-19	/	/	/	68*	10
Cc1ccccc1NC(=O)COC(=O)Cc1ccsc1	1	-1	-3	5	-6	-1	/	/	/	/
O=[N+]([O-])c1ccccc1N/N=C/c1c[nH]c2ccccc12	-4	2	6	-6	-2	-2	/	/	/	/
COC(=O)C1C2CC3c4[nH]c5cc(OC)ccc5c4CCN3CC2CC(O)C1OC (stereo not given)	6	/	-1	/	8	8	/	/	/	/
Cc1cccc(N=Cc2[nH]c3ccc(Br)c(Cl)c3c2O)c1	-3	112*	-28	22*	54	11	73*	77*	23*	11
SMILES	CSN deneddyl inh	TPT1 inh	IDE act	IDE inh	HNF4A DNA FP	Rpn11 inh	TPT1 inh confirm	RNase T1 inh	IDE cell inh cf	HEK293 tox
O=C(CN1CCCC1)Nc1c(C(=O)C2CC2)oc2ccccc12	-2	-2	4	-1	0	-4	/	/	/	/
CN(c1ccc(OCC(=O)N2CCN(c3ccc(F)cc3)CC2)cc1)S(=O)(=O)c1cccs1	-3	0	-8	8	2	4	/	/	/	/
N#C/C(=C\c1ccc(Sc2ccccc2)o1)c1nc2ccccc2[nH]1	-5	51*	-22	21*	11	3	60*	70*	14	20
Cc1oc(C)c2c(=O)ccc3c(c12)OC(N)=C(C#N)C3c1ccc(F)cc1 (stereo not given)	27	31*	-86	27*	18	/	17	28*	68*	10
O=C(Cc1ccccc1)Nn1c(O)c(/C=C2\C=Nc3ccccc32)sc1=S	9	139*	-63	62*	53*	36	94*	105*	43*	11
CCN1C(=O)[C@H]2[C@@H](c3ccc(Cl)cc3)N3C(=O)CN(CC4CC4)C(=O)[C@@]3(C)[C@H]2C1=O	10	0	7	-2	0	-4	/	/	/	/
CC(C)Nc1nnc(SC(C)C(=O)Nc2ccc(Cl)cn2)s1 (stereo not given)	-6	-4	7	8	-2	-1	/	/	/	/
O=C1Nc2ccccc2/C1=C/c1cccnc1	-1	0	3	0	0	4	/	/	/	/
CCN(CC)c1ccc(/C=N/NC(=O)c2cccc(S(=O)(=O)Nc3ccccc3OC)c2)c(O)c1	7	55*	-21	33*	18	/	78*	87*	35*	100*
